Reference: ChEMBL document CHEMBL4842356, “Discovery, optimization, and target identification of novel coumarin derivatives as HIV-1 reverse transcriptase-associated ribonuclease H inhibitors” (Eur J Med Chem, 2021)

Experiments:
MT4 = test: Cytotoxicity against mock-infected human MT4 cells assessed as reduction in cell viability measured after 5 days by MTT assay; type: functional; conditions: MT4, 120 h, time 5 day
Summary of the method: (§1)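 MT-4 cells (exponentially growing, resuspended at 6 × 10⁵ cells/mL) were seeded onto serial five-fold compound dilutions and infected with 100–300 CCID₅₀ virus stock, or given medium only (mock). Viability was read by MTT at 540 and 690 nm five days after infection, using the median OD of three wells. EC₅₀ is 50% protection from viral cytopathicity. CC₅₀ is 50% loss of viability in mock-infected cells.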

[1] = test system: Human immunodeficiency virus 1; test: Antiviral activity against HIV1 harboring reverse transcriptase K103N mutant infected in human MT4 cells assessed as protection against virus-induced cytopathic effect incubated for 5 days by MTT assay; type: functional, organism-based; conditions: Human immunodeficiency virus 1, MT4, 120 h
Summary of the method: (§2)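 MT-4 cells (exponentially growing, resuspended at 6 × 10⁵ cells/mL) exposed to serial five-fold compound dilutions, then infected with mutant HIV-1 stock at 100–300 CCID₅₀; mock-infected wells run in parallel for cytotoxicity. Viability read by MTT at 540 and 690 nm on day 5. Median OD of three wells used; EC₅₀ is the concentration giving 50% protection from viral cytopathicity.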

[2] = test system: Human immunodeficiency virus 1; test: Antiviral activity against HIV1 harboring reverse transcriptase Y188L mutant infected in human MT4 cells assessed as protection against virus-induced cytopathic effect incubated for 5 days by MTT assay; type: functional, organism-based; conditions: Human immunodeficiency virus 1, MT4, 120 h; summary of the method: as §2
[3] = test system: Human immunodeficiency virus 1; test: Antiviral activity against wild type HIV1 3B infected in human MT4 cells assessed as protection against virus-induced cytopathic effect incubated for 5 days by MTT assay; type: functional, organism-based; conditions: Human immunodeficiency virus 1, 3B, MT4, 120 h; summary of the method: as §1
[4] = molecular target: Human immunodeficiency virus type 1 reverse transcriptase (Human immunodeficiency virus 1, UniProt Q72547); test: Inhibition of wild type HIV1 Reverse transcriptase RNase H expressed in Escherichia coli using 5'-UUUUUUUUUAGGAUACAUAUGGUUAAAGU-3' oligonucleotide as substrate and DNA21P as primer in presence of [gamma32P]-ATP by PAGE analysis
Summary of the method: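 Wild-type HIV-1 BH10 RT was expressed in E. coli and purified. RNase H activity was measured on a 31-nt RNA, 5′-³²P-labelled, annealed to a 21-nt DNA (31T/21P). Cleaved substrate was quantified without inhibitor (5% DMSO) and with compound over 0.2–100 µM. IC₅₀ values were taken from dose-response curves.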

[5] = test system: Human immunodeficiency virus 2; test: Antiviral activity against HIV2 ROD infected in human MT4 cells assessed as protection against virus-induced cytopathic effect incubated for 5 days by MTT assay; conditions: Human immunodeficiency virus 2, ISOLATE ROD, MT4, 120 h
[6] = test system: Human immunodeficiency virus 1; test: Antiviral activity against HIV1 L1001 infected in human MT4 cells assessed as protection against virus-induced cytopathic effect incubated for 5 days by MTT assay; type: functional, organism-based; conditions: Human immunodeficiency virus 1, L1001, MT4, 120 h; summary of the method: as §2
[7] = test system: Human immunodeficiency virus 1; test: Antiviral activity against HIV1 harboring reverse transcriptase E138K mutant infected in human MT4 cells assessed as protection against virus-induced cytopathic effect incubated for 5 days by MTT assay; type: functional, organism-based; conditions: Human immunodeficiency virus 1, MT4, 120 h
[8] = test system: Human immunodeficiency virus 1; test: Antiviral activity against HIV1 harboring reverse transcriptase Y181C mutant infected in human MT4 cells assessed as protection against virus-induced cytopathic effect incubated for 5 days by MTT assay; type: functional, organism-based; conditions: Human immunodeficiency virus 1, MT4, 120 h; summary of the method: as §2
[9] = test system: Human immunodeficiency virus 1; test: Antiviral activity against HIV1 harboring reverse transcriptase V106A/F227 mutant infected in human MT4 cells assessed as protection against virus-induced cytopathic effect incubated for 5 days by MTT assay; type: functional, organism-based; conditions: Human immunodeficiency virus 1, MT4, 120 h; summary of the method: as §2
[10] = test system: Human immunodeficiency virus 1; test: Antiviral activity against HIV1 RES056 infected in human MT4 cells assessed as protection against virus-induced cytopathic effect incubated for 5 days by MTT assay; type: functional, organism-based; conditions: Human immunodeficiency virus 1, RES056, MT4, 120 h; summary of the method: as §1

Compound | CC50 (MT4) | EC50 [1] | EC50 [2] | EC50 [3] | IC50 [4] | EC50 [5] | EC50 [6] | EC50 [7] | EC50 [8] | EC50 [9] | EC50 [10]
COC(=O)c1cc(NC(=O)c2cc3cc([N+](=O)[O-])c(O)c(O)c3oc2=O)ccc1O | > 300 µM | 5.62 µM | 44.3 µM | 3.94 µM | 12.3 µM | 169 µM | 16.5 µM | 22.5 µM | 22.4 µM | 101 µM | 
Cc1ccnc2c1NC(=O)c1cccnc1N2C1CC1 [NEVIRAPINE] | > 15 µM | 2.85 µM | > 2.97 µM | 1.9 µM |  |  | 0.7 µM |  |  | > 5.78 µM | > 15 µM
